Screens from PubChem.
An excerpt weighted towards active compounds, which were near 1.8% of everything screened.
iPSC survival up: enhancers of single-cell hiPSC survival, primary screen, ATPlite luminescence; 100% = ROCK inhibitor wells, 0% = DMSO; survival enhancement, % at 20 µM; 0.044% of 360,000 active; AID 602274, 2012; in the data active = survival enhancement above about 18%;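 note: cells exposed to compounds for 16 hours before the ATP read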
eLon inh: inhibitors of E. coli Lon protease, primary screen, biochemical, fluorescence polarization. purified E. coli Lon protease. 0.42% of 360,000 active. AID 602123, 2011. inhibition, % at 7.94 µM; in the data active = inhibition above about 13%, passing the limit was not always enough
Target sequence (P0A9M0 whole entry, looked up): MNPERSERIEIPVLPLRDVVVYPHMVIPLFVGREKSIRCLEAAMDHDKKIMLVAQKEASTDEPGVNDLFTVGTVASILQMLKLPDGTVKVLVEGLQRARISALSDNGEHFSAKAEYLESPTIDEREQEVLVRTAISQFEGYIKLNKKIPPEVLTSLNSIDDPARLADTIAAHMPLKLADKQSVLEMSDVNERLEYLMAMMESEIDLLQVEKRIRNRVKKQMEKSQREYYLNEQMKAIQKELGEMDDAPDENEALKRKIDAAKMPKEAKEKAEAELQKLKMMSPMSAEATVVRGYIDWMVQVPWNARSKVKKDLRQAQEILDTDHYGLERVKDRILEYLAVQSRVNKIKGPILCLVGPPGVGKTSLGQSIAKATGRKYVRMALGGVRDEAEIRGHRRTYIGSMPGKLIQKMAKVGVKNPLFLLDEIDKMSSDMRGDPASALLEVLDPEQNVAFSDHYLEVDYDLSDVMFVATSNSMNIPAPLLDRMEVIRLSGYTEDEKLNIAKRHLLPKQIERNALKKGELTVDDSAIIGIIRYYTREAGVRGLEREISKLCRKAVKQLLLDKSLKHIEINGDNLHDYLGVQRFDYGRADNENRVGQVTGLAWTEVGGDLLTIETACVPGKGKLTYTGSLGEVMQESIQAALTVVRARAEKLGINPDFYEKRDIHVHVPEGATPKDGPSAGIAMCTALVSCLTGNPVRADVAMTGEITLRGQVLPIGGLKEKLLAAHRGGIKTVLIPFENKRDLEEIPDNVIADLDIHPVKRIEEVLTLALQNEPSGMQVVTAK
PREPL inh: PREPL enzyme inhibitors, primary screen, biochemical, fluorescence polarization; Prolyl endopeptidase-like (Homo sapiens), Q4J6C6; recombinant PREPL, fluorescence polarization activity-based probe; inhibition, % at 5.96 µM; 0.68% of 320,000 active; in the data active = inhibition above about 43%
SKN-1 inh: suppressors of acrylamide-induced Pgst-4::GFP reporter in worms, primary screen, SKN-1 inhibitor project, whole organism, uHTS, GFP/RFP fluorescence ratio, strain VP596; C. elegans VP596 Pgst-4::GFP/RFP ratio, 24 h; inhibition, % at 21.8 µM; AID 624304, 2012; 0.49% of 360,000 active;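 active = interference check ratio from 0.5 to 1.5 plus GFP to RFP signal ratio inhibition reaching or exceeding a fixed threshold, cut at about 30% in these data, passing the limit was not always enough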
Tb MetRS inh: T. brucei MetRS inhibitors, primary screen, biochemical, luminescence; purified T. brucei MetRS, ATP depletion, Kinase-Glo luminescence; inhibition, % at 11.9 µM; 0.4% of 360,000 active;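 active = inhibition above a per-plate cutoff of the control wells' mean inhibition plus 3 SD, cut at about 5.5% in these data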
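Material: T. brucei methionyl-tRNA synthetase, purified; reagent: substrates ATP, L-methionine and bulk Escherichia coli tRNA; dosing: 11.9 µM single point; timing: 15 min plus 2 h at 25 °C; detection: luminescence of leftover ATP; evaluation: % inhibition; control set: DMSO-only wells as low control; replicates: singlicate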
MT1-MMP act inh: blockers of MT1-MMP proenzyme processing, primary screen, HT1080 RFP-PRO-GFP cells, GFP/RFP fluorescence. GFP/RFP ratio change, % at 20 µM. GFP/RFP ratio fluorescence, overnight; percent of plate control window, DMSO zero. Matrix metalloproteinase-14 (Homo sapiens), P50281. 0.061% of 360,000 active;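 active = GFP/RFP ratio change of at least 30% with cell ATP level not reduced by more than half and red fluorescence within 50% of control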
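Assay system – RFP-PRO-GFP reporter HT1080 cells · Compound dosing – single dose of 20 µM compound, 1% DMSO final · Incubation – overnight compound exposure at 37 °C · Measure – GFP/RFP fluorescence ratio · Benchmarks – DMSO wells and RFP-L50D-GFP cells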
TbMetRS confirm: T. brucei MetRS inhibitors, confirmation, biochemical, luminescence. inhibition, % at 11.9 µM. shares compounds with Tb MetRS inh. T. brucei MetRS enzyme, luminescence (ATP depletion). 93% of 1,400 active. AID 624412, 2012; in the data active = inhibition above about 7%
Jurkat tox: Jurkat T cell cytotoxicity, cytotoxicity control for T. brucei MetRS inhibitor project, luminescence, high throughput; AID 624413, 2012; shares compounds with Tb MetRS inh; inhibition, % at 8.3 µM; Jurkat cells viability, ATP luminescence; 12% of 1,400 active; in the data active = inhibition above about 15%
Tb MetRS inh FP: T. brucei MetRS inhibitors, orthogonal assay for T. brucei MetRS inhibitor project, biochemical, fluorescence polarization; shares compounds with Tb MetRS inh; purified T. brucei MetRS; inhibition, % at 11.9 µM; 44% of 1,400 active; in the data active = inhibition above about 17%
MT1-MMP conf: MT1-MMP activation inhibitors, hit retest, confirmation, single concentration, fluorescence, HT1080 RFP-PRO-GFP cells; 10% of 200 active; AID 652235, 2013; shares compounds with MT1-MMP act inh; inhibition, % at 20 µM; GFP and RFP fluorescence ratio, overnight;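 active = inhibition of at least 50% in the primary cell screen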
Numbers stand for hits; i = inactive; nt = no result shown.

SMILES	iPSC survival up	eLon inh	PREPL inh	SKN-1 inh	Tb MetRS inh	MT1-MMP act inh	TbMetRS confirm	Jurkat tox	Tb MetRS inh FP	others
CCCCCn1c(N)c(C#N)c2nc3ccccc3nc21	i	i	i	i	i	i	nt	nt	nt
Cn1nccc1-c1coc2c(C(=O)N3CCOCC3)cccc12	i	i	nt	i	7.6	i	i	i	i
O=C1CC(N2CCC(c3nc4ccccc4o3)CC2)C(=O)N1c1cc(Cl)cc(Cl)c1 (centres undefined)	i	i	i	i	6.0	i	i	i	i
O=C(Nc1ccc(S(=O)(=O)Nc2ccccc2)cc1)C1COc2ccccc2O1 (centres undefined)	i	i	i	i	i	31	nt	nt	nt	MT1-MMP conf=i
CN(C)C(=O)Nc1ccccc1CC[N+](=O)[O-]	i	i	i	i	i	i	nt	nt	nt
Cc1ccc[n+](CC(=O)/C=C2\N(C)c3ccccc3C2(C)C)c1	i	i	i	i	i	i	nt	nt	nt
CS(=O)(=O)c1ccc(Cl)c(NC(=O)COC(=O)c2ccc(-n3cnnn3)cc2)c1	i	i	i	i	i	i	nt	nt	nt
C(=C\c1ccccc1)/CN1CCN(C(c2nnnn2Cc2ccccc2)C2CC2)CC1 (centres undefined)	i	i	nt	i	i	i	nt	nt	nt
COc1ccc(-n2c(SCC(=O)Nc3ccc(Cl)cc3)nc(O)c(Cc3ccccc3)c2=O)cc1	i	i	i	i	47	i	70	i	35
CC1CCCN(CCCOc2ccc(Br)cc2Cl)C1 (centres undefined)	i	i	i	i	16.7	i	29.7	22.9	i
O=C(O)c1cccc(N2C(=O)c3cc([N+](=O)[O-])cc4cc([N+](=O)[O-])cc(c34)C2=O)c1	i	i	i	i	i	42	nt	nt	nt	MT1-MMP conf=i
NC1=NC(=O)/C(=C\c2ccc(-c3ccc(Cl)cc3)o2)S1	i	i	i	i	9.1	i	34	22	49
COc1ccc(-c2cc(C(=O)Nc3c(C)n(C)n(-c4ccccc4)c3=O)c3ccccc3n2)cc1OC	i	i	i	i	i	i	nt	nt	nt
COc1ccc(CNC(=O)CSc2nc3ccccc3n2C(C)=O)cc1	i	i	i	i	17	i	29	i	i
COc1ccc(S(=O)(=O)N2CCN(Cc3cc(=O)n4ccccc4n3)CC2)cc1	i	i	i	i	i	i	nt	nt	nt
COc1ccc(OC)c(C2C(C#N)=C(N)Oc3cc(N)ccc32)c1 (centres undefined)	i	i	i	i	36	i	i	i	i
CC(=O)NCCCOc1ccc([N+](=O)[O-])cc1Cl	i	i	i	i	7.3	i	14	i	i
O=C(Cn1c2[n+](c3ccc(C(F)(F)F)cc31)CCCCC2)Nc1ccccc1	i	i	i	i	28	i	35	i	i
CNc1ccccc1C(C)(C)c1cc(-c2cccc(OC)c2)no1	i	i	i	i	i	47	nt	nt	nt	MT1-MMP conf=54
O=[N+]([O-])c1ccc(C2OCCO2)cc1CS(=O)(=O)c1ccccc1	i	i	i	i	i	i	nt	nt	nt
COc1cc(-c2cc(=O)c3c(O)c(OC)c(OC)cc3o2)cc(OC)c1O	i	i	i	i	i	31	nt	nt	nt	MT1-MMP conf=i
CCOC(=O)C1=C(C)N=c2s/c(=C\c3ccc(OC(C)=O)c(OCC)c3)c(=O)n2C1/C=C/c1ccccc1 (centres undefined)	i	i	i	i	i	42	nt	nt	nt	MT1-MMP conf=i
Nc1nc(Nc2cccc(F)c2)nc2ccccc12	i	i	i	i	23.9	34.6	34.3	i	19.5	MT1-MMP conf=i
O=C(Cc1ccc(Cl)c(Cl)c1)Nc1cccc(S(=O)(=O)N2CCOCC2)c1	i	i	i	i	58.8	i	76.5	i	65.0
CC(C)Cc1ccc(CN2C(C)C(=O)N(Cc3cn(Cc4ccco4)nn3)CCS2(=O)=O)cc1 (centres undefined)	i	i	nt	i	i	i	nt	nt	nt
SMILES	iPSC survival up	eLon inh	PREPL inh	SKN-1 inh	Tb MetRS inh	MT1-MMP act inh	TbMetRS confirm	Jurkat tox	Tb MetRS inh FP	others
COc1ccccc1CN1CCc2c([nH]c3ccccc23)C1	i	i	i	i	16	i	31	i	i
Cc1ccc(SSc2cc(C)ccc2N)c(N)c1	i	i	i	i	i	i	nt	nt	nt
COc1ccc(C(=O)Nc2cccc(C(=O)NCc3ccco3)c2)cc1	i	i	i	i	i	i	nt	nt	nt
CCNC(=S)NNC(=O)CCc1nc2cc(Cl)ccc2n(Cc2ccccc2)c1=O	i	i	i	i	i	i	nt	nt	nt
CN1/C(=C\C(=O)CN2C(=O)NC3(CCCCCC3)C2=O)C(C)(C)c2ccccc21	i	i	i	i	i	33.7	nt	nt	nt	MT1-MMP conf=i
Cc1ccc(N2C(=O)[C@@H]3[C@H](C2=O)C2CCCN2[C@@H]3C(=O)c2ccccc2)cc1 (some centres undefined)	i	i	i	i	i	i	nt	nt	nt
O=S(=O)(c1ccc2nc(COc3ccc(Cl)cc3Cl)[nH]c2c1)N1CCOCC1	i	i	i	i	12.1	35.0	21.4	i	i	MT1-MMP conf=i
CCOc1cccc(C2C(C#N)=C(N)Oc3cc(C)n(Cc4ccccn4)c(=O)c32)c1OCC (centres undefined)	i	i	i	i	i	i	nt	nt	nt
CCN1C(=O)/C(=c2\o/c(=C3\C=Cc4ccccc4N3CC)c(=O)n2CC)SC1=S	i	i	nt	i	i	i	nt	nt	nt
CNC(=O)c1cc(C(=O)c2ccccc2C(F)(F)F)c[nH]1	i	i	i	i	i	i	nt	nt	nt
COc1cc(CN2CCc3c([nH]c4ccccc34)C2)cc(OC)c1	i	i	i	i	i	i	nt	nt	nt
O=C(CCCSc1nc2ccccc2[nH]1)NCc1ccccc1F	i	i	i	i	i	i	nt	nt	nt
CCNC(=S)NNC(=O)c1ccc(=O)n(Cc2ccccc2)c1	i	i	i	i	22	i	37	i	22
Nc1ncc(Br)cc1S(=O)(=O)NCCC(=O)Nc1cccc(Cl)c1	i	i	i	i	10.5	i	17.2	i	i
